We go through 14 compounds from paper PMC9052940 (RSC Advances, 2020).

Read-outs that look alike come from different tables or passages of the source.

For data set [1] the following is noted: cited from earlier work.
The conditions of data set [2]: parameter of the normalized HLD; cited from earlier work.
For data set [3] the following is noted: 3%C10E4/n-octane/10^−2 M NaClaq; cited from earlier work.
A short description of data set [4]: PIT-slope characterization. The format is physicochemical. Particulars: molar fraction; added to 3%C10E4/n-octane/10^−2 M NaClaq. Summed up: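 Increasing amounts of test surfactant added to a reference system of 3% C10E4/n-octane/aqueous NaCl. The shift in phase inversion temperature was recorded against concentration and against molar fraction, x = moles added/(moles C10E4 + moles added). Pure n-alkyl-β-D-glucosides and maltosides served as linear references. Average error below 10%.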

The conditions of data set [5]: calculated from NMR experiments in D2O solutions; cited from earlier work.
Setting [6] is: a = turbid solutions close and above CMC.

As for `CCCCCCCCCCCCCC(=O)OC[C@H]1OC(O)[C@H](O)[C@H]1O` (single isomer, unassigned) [5-O-Xylose monoester (α, β isomers) C14], in data set [1] (setting [6]), the CMC is 0.015 mmol/L and the γCMC is recorded as 36.0 mN m^−1.
For the compound `CCCCCCCCCCCCCCCC(=O)OC[C@H]1OC(O)[C@H](O)[C@H]1O` (single isomer, unassigned) [5-O-Xylose monoester (α, β isomers) C16], in data set [1] (setting [6]), the CMC is 0.022 mmol/L and the γCMC is 41.0 mN m^−1.
Take `CCCCCCCCCCOCCOCCOCCOCCO` [C10E4]: in data set [2], the PACN1 is listed as 8.2. Moreover, the “PIT (Phase Inversion Temperature) of the reference system” value in data set [3] is 23.9 °C.
For `CCCCCCCCCCCCO[C@H]1O[C@H](CO)[C@@H](O)[C@H](O)[C@H]1O` [α-D-Glucoside C12], in data set [1] (setting [6]), the CMC was 0.042 mmol/L and the γCMC is 41.2 mN m^−1.
`CCCCCCCCCCCCO[C@H]1O[C@H](CO)[C@@H](O[C@H]2O[C@H](CO)[C@@H](O)[C@H](O)[C@H]2O)[C@H](O)[C@H]1O` [α-D-Maltoside C12]: in data set [1] (setting [6]), the CMC is 0.12 mmol/L and the γCMC is listed as 35.9 mN m^−1.
In data set [4], `CCCCCCCCO[C@@H]1O[C@H](CO)[C@@H](O)[C@H](O)[C@H]1O` [β-D-Glucoside C8, n-octyl-β-D-glucoside] registered a dPIT/dx of 77.8 °C. Besides, in data set [1] (ref 44), the CMC was 25.0 mmol/L and the γCMC is on record as 30.1 mN m^−1.
Regarding `CCCCCCCCCCO[C@@H]1O[C@H](CO)[C@@H](O)[C@H](O)[C@H]1O` [β-D-Glucoside C10], the dPIT/dx in data set [4] came to 47.8 °C. In data set [1] (ref 44), the CMC was 2.2 mmol/L and the γCMC is given as 27.7 mN m^−1.
In data set [4], `CCCCCCCCCCCCO[C@@H]1O[C@H](CO)[C@@H](O)[C@H](O)[C@H]1O` [β-D-Glucoside C12] showed a dPIT/dx of 27.0 °C. Moreover, the CMC in data set [1] (setting [6]) was 0.13 mmol/L; in data set [1] (ref 44) it was 0.19 mmol/L. For the same compound, the γCMC in data set [1] (setting [6]) was 33.1 mN m^−1; in data set [1] (ref 44), 39.4 mN m^−1.
Regarding `CCCCCCCCO[C@@H]1O[C@H](CO)[C@@H](O[C@H]2O[C@H](CO)[C@@H](O)[C@H](O)[C@H]2O)[C@H](O)[C@H]1O` [β-D-Maltoside C8], the CMC in data set [1] (ref 34) was 23.2 mmol/L.
`CCCCCCCCCO[C@@H]1O[C@H](CO)[C@@H](O[C@H]2O[C@H](CO)[C@@H](O)[C@H](O)[C@H]2O)[C@H](O)[C@H]1O` [β-D-Maltoside C9]: the CMC in data set [1] (ref 34) is 6.50 mmol/L.
As to `CCCCCCCCCCO[C@@H]1O[C@H](CO)[C@@H](O[C@H]2O[C@H](CO)[C@@H](O)[C@H](O)[C@H]2O)[C@H](O)[C@H]1O` [β-D-Maltoside C10], in data set [4], the dPIT/dx stood at 123.0 °C. Besides, the CMC in data set [1] (ref 34) was 2.19 mmol/L. Further, in data set [1] (ref 45), the CMC was 1.95 mmol/L and the γCMC is reported as 36.7 mN m^−1.
In data set [4], `CCCCCCCCCCCCO[C@@H]1O[C@H](CO)[C@@H](O[C@H]2O[C@H](CO)[C@@H](O)[C@H](O)[C@H]2O)[C@H](O)[C@H]1O` [β-D-Maltoside C12, n-dodecyl-β-D-maltoside] showed a dPIT/dx of 112.2 °C. Further, the CMC in data set [1] (setting [6]) was 0.13 mmol/L; in data set [1] (ref 34), 0.19 mmol/L; in data set [1] (ref 45) it was 0.15 mmol/L. Further, the γCMC in data set [1] (setting [6]) is on record as 33.1 mN m^−1; in data set [1] (ref 45) it was 35.3 mN m^−1. Besides, in data set [1] (ref 60), the “Γeq (equilibrated surface excess)” value is listed as 3.32 × 10^−6 mol m^−2. Also, the “Diffusion coefficient of micelles” value in data set [5] is reported as 7 × 10^−11 m^2 s^−1.
In data set [4], `CCCCCCCCCCCCCCO[C@@H]1O[C@H](CO)[C@@H](O[C@H]2O[C@H](CO)[C@@H](O)[C@H](O)[C@H]2O)[C@H](O)[C@H]1O` [β-D-Maltoside C14] had a dPIT/dx of 80.7 °C. In addition, the CMC in data set [1] (ref 34) is 0.0167 mmol/L.
The compound `CCCCCCCCCCCCCCCCO[C@@H]1O[C@H](CO)[C@@H](O[C@H]2O[C@H](CO)[C@@H](O)[C@H](O)[C@H]2O)[C@H](O)[C@H]1O` [β-D-Maltoside C16] had a dPIT/dx in data set [4] of 74.3 °C. Further, the CMC in data set [1] (ref 34) is 0.00145 mmol/L.
